One series deals with Cylindrotheca closterium. The series can be described thus: Antimicrobial activity against Cylindrotheca closterium AC 170 after 48 hrs. It counts as functional, organism-based. In a few lines: (§1)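 Microalgal cultures (0.4 μg/mL chlorophyll A) in F/2 medium were incubated with compound for 48 h at 18 °C under a 15:9 light:dark cycle with cool-white fluorescent light at 54 μmol photons/m²·s. Relative optical density at 600 nm gave the MIC versus a seawater control.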

For series [1], the system named is Pseudoalteromonas distincta. Briefly: Antibacterial activity against Pseudoalteromonas elyakovii ATCC 700519 after 48 hrs by microtiter broth dilution method. It counts as functional. The note with it: ATCC 700519, 48 h. In a few lines:
(§2)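 Marine bacterial strains at 2×10^8 cells/mL were exposed to compound for 48 h at 25 °C in Mueller Hinton broth supplemented with NaCl (15 g/L). MIC was set by microtiter broth dilution against a culture-medium control.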
(In general: Dilution methods test growth across graded concentrations, often in twofold steps.)

For another series, the system named is Vibrio aestuarianus. The series can be described thus: Antibacterial activity against Vibrio aestuarianus ATCC 35048 after 48 hrs by microtiter broth dilution method. The settings on record: ATCC 35048, 48 h. It counts as functional. In a few lines:
as §2

A further series concerns Polaribacter irgensii. Briefly: Antibacterial activity against Polaribacter irgensii ATCC 700398 after 48 hrs by microtiter broth dilution method. It counts as functional. The note with it: ATCC 700398, 48 h. In a few lines: as §2
The next series concerns Salmonella typhimurium. Briefly: Antibacterial activity against Salmonella Typhimurium ATCC 35986 after 48 hrs by microtiter broth dilution method. The settings on record: Salmonella enterica, ATCC 35986, 48 h. It counts as functional, Salmonella enterica subsp. enterica serovar Typhimurium. Put shortly: (§3)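 Terrestrial bacterial strains at 2×10^8 cells/mL were incubated with compound for 48 h at 25 °C in trypsic soy broth. MIC was read by microtiter broth dilution against a culture-medium control.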

The test system of a further series is Escherichia coli. The series can be described thus: Antibacterial activity against Escherichia coli ATCC 35049 after 48 hrs by microtiter broth dilution method. It counts as functional. The note with it: ATCC 35049, 48 h. Put shortly: as §3
The test system of a further series is Bacillus subtilis. Briefly: Antibacterial activity against Bacillus subtilis ATCC 55572 after 48 hrs by microtiter broth dilution method. It counts as functional. The note with it: ATCC 55572, 48 h. In a few lines: as §3
Series [2] concerns Exanthemachrysis gayraliae. Briefly: Antimicrobial activity against Exanthemachrysis gayraliae AC 15 after 48 hrs. It counts as functional. Put shortly:
as §1

Another series has as its system Sargassum muticum. The series can be described thus: Antimicrobial activity against Sargassum muticum after 48 hrs. It counts as functional, organism-based. Put shortly: (§4)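 Spores (3000 spores/mL) in F/2 medium were exposed to compound for 48 h at 18 °C under a 15:9 light:dark cycle with cool-white fluorescent light at 54 μmol photons/m²·s. Germination and attachment rates were then scored.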

A further series has as its system Ulva intestinalis. The series can be described thus: Antimicrobial activity against Ulva intestinalis after 48 hrs. It counts as functional, organism-based. Put shortly:
as §4

Series [3] in a line: Inhibition of Mytilus edulis phenoloxidase after 2 hrs. Put shortly:
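Purified mussel phenoloxidase was preincubated with compound for 2 h. Activity was then followed as the rise in absorbance at 475 nm with L-Dopa (10 mM) as substrate, and percent inhibition was calculated against the control.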

The nature of series [4]: Toxicity against Echinus esculentus larvae after 48 hrs. In a few lines:
(§5)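 Larvae incubated with compounds at 0.5, 1, 2.5, 5, 10, 25, 50 and 100 μg/mL, 10–15 larvae per well in 2 mL solution. Viable larvae counted after 48 h exposure. LC50 is the concentration giving 50% mortality relative to control, derived by curve fitting. Six replicates per test and control, with two batches of organisms.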

Series [5] can be described thus: Toxicity against Crassostrea gigas larvae after 48 hrs. In a few lines:
as §5

Another series deals with Chrysotila roscoffensis. Briefly: Antimicrobial activity against Pleurochrysis roscoffensis AC 238 after 48 hrs. It counts as functional, organism-based. In a few lines: as §1

≈ marks a conversion by molar mass, not a printed value. Calls of active or inactive are those of the source. No cut-off for these calls is given here.

One may read the MIC as the lowest concentration that inhibits growth of the organism. Lower therefore signals greater potency. Usually IC50 stands for the point on the concentration scale where inhibition reaches its midpoint. Lower therefore signals inhibition by little substance. By LC50 is commonly meant the concentration that kills 50% of the test population. A lower LC50 goes with greater toxicity.

In the case of `COc1cc(C)c2c(c1)C=C[C@](C)(CC1=C(CC(C)(C)O)C(=O)[C@@]3(C)CCC[C@]3(C)C1)O2`, the outcome (in the series with Cylindrotheca closterium; in series [2]; with Chrysotila roscoffensis) was inactive. Moreover, the MIC (in series [1]; against Vibrio aestuarianus; in the series on Polaribacter irgensii; in the series with Salmonella typhimurium; in the series with Escherichia coli; in the series on Bacillus subtilis) was above 100 µg/mL in each case. Besides, the IC50 in the series with Sargassum muticum was 2.5 µg/mL (≈ 5.7 µM); in the series with Ulva intestinalis, above 100 µg/mL; in series [3], 1 µg/mL (≈ 2.28 µM). The LC50 at 48 h in series [4] and in series [5] was above 100 µg/mL throughout.
For the compound `CC(=O)/C=C1\C[C@@]2(C)CCC[C@]2(C)C2=C1CC(C)(C)O2`, the result (with Cylindrotheca closterium; in series [2]; in the series on Chrysotila roscoffensis) was inactive. The MIC (in [1]; against Vibrio aestuarianus; against Polaribacter irgensii; in the series with Salmonella typhimurium; in the series with Escherichia coli; with Bacillus subtilis) was above 100 µg/mL in each case. In addition, the IC50 in the series with Sargassum muticum is above 100 µg/mL; in the series with Ulva intestinalis, 2.5 µg/mL (≈ 9.11 µM); in series [3], 2.5 µg/mL (≈ 9.11 µM). The LC50 at 48 h in series [4] and in [5] was above 100 µg/mL in each case.
Turning to `COc1cc(C)c(O)c(C/C=C(\C)C[C@]2(O)C[C@@]3(C)CCC[C@]3(C)C(=O)[C@@H]2CC(C)(C)O)c1`, the outcome (with Cylindrotheca closterium; in series [2]; in the series on Chrysotila roscoffensis) was inactive. Further, the MIC (in series [1]; against Vibrio aestuarianus; in the series with Polaribacter irgensii; with Salmonella typhimurium; in the series on Escherichia coli; against Bacillus subtilis) was above 100 µg/mL throughout. Also, the LC50 at 48 h in series [4] and in series [5] was above 100 µg/mL in each case.
As to `COc1cc(C)c(O)c(C/C=C(\C)CC2=C(CC(C)(C)O)C(=O)[C@@]3(C)CCC[C@]3(C)C2)c1`, the outcome (with Cylindrotheca closterium; in series [2]; in the series on Chrysotila roscoffensis) was inactive. Moreover, the MIC (in [1]; in the series with Vibrio aestuarianus; against Polaribacter irgensii; against Salmonella typhimurium; against Escherichia coli; in the series on Bacillus subtilis) was above 100 µg/mL each time. For the same compound, the LC50 at 48 h in series [4] and in series [5] was above 100 µg/mL throughout.
Take `COc1cc(C)c2c(c1)C=C[C@@](C)(CC1=C(CC(C)(C)O)C(=O)[C@@]3(C)CCC[C@]3(C)C1)O2`: the result (in the series on Cylindrotheca closterium; in [2]; in the series on Chrysotila roscoffensis) was inactive. The MIC (in series [1]; in the series on Vibrio aestuarianus; against Polaribacter irgensii; with Salmonella typhimurium; against Escherichia coli; against Bacillus subtilis) was above 100 µg/mL in each case. The LC50 at 48 h in series [4] and in series [5] was above 100 µg/mL each time.
For the compound `CC1=C(CC(C)(C)O)C(=O)[C@@]2(C)CCC[C@]2(C)C1`, the result in the series on Cylindrotheca closterium and in the series on Chrysotila roscoffensis was inactive. The MIC (in series [1]; against Vibrio aestuarianus; against Polaribacter irgensii; in the series with Salmonella typhimurium; in the series with Escherichia coli; against Bacillus subtilis) was above 100 µg/mL each time. Moreover, in [2] (AC 15, 48 h), the MIC turned out to be 1 µg/mL (≈ 3.99 µM). Besides, the IC50 (with Sargassum muticum; with Ulva intestinalis; in [3]) was 1 µg/mL (≈ 3.99 µM) in each case. The LC50 at 48 h in [4] and in series [5] was above 100 µg/mL each time.

The values are drawn from ChEMBL document CHEMBL1154141, “Meroditerpenoids and derivatives from the brown alga Cystoseira baccata and their antifouling properties” (J Nat Prod, 2008).
